In assay [1] the target is Autotaxin (Homo sapiens) (UniProt Q13822). Put plainly: Inhibition of autotaxin assessed as residual enzyme activity at 1 uM relative to control. In short, it runs like this: (§1)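 ATX activity measured with the compound present at 1 μM, 10 μM or 100 μM. Activity without compound served as the standard (100%), and results are reported as percent residual ATX activity.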

For assay [2] the target is unchanged. Put plainly: Inhibition of autotaxin assessed as residual enzyme activity at 100 uM relative to control. Put shortly:
as §1

Assay [3] has the same target. The assay can be described thus: Inhibition of autotaxin assessed as residual enzyme activity at 10 uM relative to control. Put shortly:
as §1

In the case of `CCCCCCCCCCCCCCCC(=O)NCC(O)CP(=O)(O)O` (stereo not given), the figures for the Activity on Autotaxin (Homo sapiens) [1], on Autotaxin (Homo sapiens) [2] and on Autotaxin (Homo sapiens) [3] were 88%, 56% and 88%, respectively.
Consider `CCCCCCCCCCCCCCCC(=O)N[C@@H](Cc1c[nH]c2ccccc12)C(O)CP(=O)(O)O` (stereo in doubt; 42), for which the Activity was found to be 93% at Autotaxin (Homo sapiens) [1], 26% at Autotaxin (Homo sapiens) [2] and 75% on Autotaxin (Homo sapiens) [3].
Taken in the same sequence, the figures for `CCCCCCCCCCCCCCCC(=O)N[C@@H](Cc1ccc(OCc2ncc(C)c(OC)c2C)cc1)C(F)CP(=O)(O)O` (stereo not given in full) were 59%, 11% and 22%.
Taken in the same sequence, the figures for `CCCCCCCCCCCCCCCC(=O)N[C@@H](COCc1ccccc1)C(O)CP(=O)(O)O` (stereo in doubt; 45) were 83%, 19% and 41%.
Taken in the same sequence, the figures for `CCCCCCCCCCCCCCCC(=O)N[C@H](C(=O)CP(=O)(O)O)C(C)C` were 109%, 24% and 77%.
In the case of `CCCCCCCCCCCCCCCC(=O)NCC(=O)CP(=O)(O)O`, the Activity on Autotaxin (Homo sapiens) [1] is 79%; at Autotaxin (Homo sapiens) [2], 76%; at Autotaxin (Homo sapiens) [3], 95%.
On the same counts, the results for `CCCCCCCCCCCCCCCC(=O)N1CCCC1C(=O)CP(=O)(O)O` (stereo not given) are 49%, 9% and 18%.
In the case of `CCCCCCCCCCCCCCCC(=O)N[C@@H](Cc1ccc(OCc2ncc(C)c(OC)c2C)cc1)C[C@H](O)P(=O)(O)O`, the Activity at Autotaxin (Homo sapiens) [1] is 73%; at Autotaxin (Homo sapiens) [2] it was 87%; at Autotaxin (Homo sapiens) [3], 68%.
For the molecule `CCCCCCCCCCCCCCCC(=O)N[C@@H](Cc1cn(Cc2ccccc2)c2ccccc12)C(O)CP(=O)(O)O` (mixture of isomers), the Activity at Autotaxin (Homo sapiens) [1] came out at 80%; on Autotaxin (Homo sapiens) [2] it was 28%; on Autotaxin (Homo sapiens) [3], 35%.
On the same counts, the results for `CCCCCCCCCCCCCCCC(=O)N[C@@H](C)C(=O)CP(=O)(O)O` are 60%, 72% and 67%.
Taken in the same sequence, the figures for `CCCCCCCCCCCCCCCC(=O)N[C@@H](Cc1c[nH]c2ccccc12)C(O)CP(=O)(O)O` (single isomer, unassigned; diastereomer a) were 88%, 25% and 51%.
On the same counts, the results for `CCCCCCCCCCCCCCCC(=O)N1CCCC1C(O)CP(=O)(O)O` (stereo not given) are 83%, 16% and 43%.
With `CCCCCCCCCCCCCCCC(=O)N[C@@H](Cc1cn(Cc2ncc(C)c(OC)c2C)c2ccccc12)C(O)CP(=O)(O)O` (mixture of isomers), the Activity on Autotaxin (Homo sapiens) [1] came out at 64%; on Autotaxin (Homo sapiens) [2] it was 13%; at Autotaxin (Homo sapiens) [3] it was 28%.
Taken in the same sequence, the figures for `CCCCCCCCCCCCCCCC(=O)N[C@@H](CC(C)C)C(O)CP(=O)(O)O` (single isomer, unassigned; diastereomer b) were 93%, 52% and 64%.
On the same counts, the results for `CCCCCCCCCCCCCCCC(=O)N[C@@H](C(C)C)C(O)CP(=O)(O)O` (stereo in doubt; 32) are 72%, 23% and 78%.
On the same counts, the results for `CCCCCCCCCCCCCCCC(=O)N[C@@H](C)C(O)CP(=O)(O)O` (mixture of isomers) are 50%, 25% and 14%.
For the molecule `CCCCCCCCCCCCCCCC(=O)N[C@@H](CC(C)C)C(O)CP(=O)(O)O` (single isomer, unassigned; diastereomer a), the Activity on Autotaxin (Homo sapiens) [1] stood at 68%; at Autotaxin (Homo sapiens) [2] it was 23%; on Autotaxin (Homo sapiens) [3] it was 53%.
Taken in the same sequence, the figures for `CCCCCCCCCCCCCCCC(=O)N[C@@H](Cc1c[nH]c2ccccc12)C(=O)CP(=O)(O)O` were 91%, 28% and 70%.
On the same counts, the results for `CCCCCCCCCCCCCCCC(=O)N[C@@H](COCc1ccccc1)C(O)CP(=O)(O)O` (single isomer, unassigned; diastereomer b) are 78%, 61% and 46%.
As to `CCCCCCCCCCCCCCCC(=O)N[C@@H](Cc1ccccc1)C(O)CP(=O)(O)O` (single isomer, unassigned; diastereomer a), the figures for the Activity at Autotaxin (Homo sapiens) [1], on Autotaxin (Homo sapiens) [2] and on Autotaxin (Homo sapiens) [3] were 88%, 70% and 70%, respectively.
For `CCCCCCCCCCCCCCCC(=O)N[C@@H](CC(C)C)C(=O)CP(=O)(O)O`, the Activity at Autotaxin (Homo sapiens) [1] amounted to 89%; at Autotaxin (Homo sapiens) [2], 25%; on Autotaxin (Homo sapiens) [3] it was 48%.
On the same counts, the results for `CCCCCCCCCCCCCCCC(=O)N[C@@H](C(C)C)C(O)CP(=O)(O)O` (single isomer, unassigned; diastereomer a) are 115%, 13% and 57%.
Turning to `CCCCCCCCCCCCCCCC(=O)N[C@@H](Cc1ccccc1)C(O)CP(=O)(O)O` (stereo in doubt; 37), the values for the Activity at Autotaxin (Homo sapiens) [1], at Autotaxin (Homo sapiens) [2] and at Autotaxin (Homo sapiens) [3] were 92%, 67% and 99%, respectively.
Taken in the same sequence, the figures for `CCCCCCCCCCCCCCCC(=O)N[C@@H](Cc1ccc(OCc2ncc(C)c(OC)c2C)cc1)C[C@@H](O)P(=O)(O)O` were 71%, 53% and 70%.
Taken in the same sequence, the figures for `CCCCCCCCCCCCCCCC(=O)N[C@@H](Cc1ccc(OCc2ncc(C)c(OC)c2C)cc1)CC(F)P(=O)(O)O` (mixture of isomers) were 74%, 25% and 68%.
